This note sets out measurements from ChEMBL document CHEMBL2424622, “Development of amino-pyrimidine inhibitors of c-Jun N-terminal kinase (JNK): kinase profiling guided optimization of a 1,2,3-benzotriazole lead” (Bioorg Med Chem Lett, 2013).

Assay [1] has as its target T1, Ephrin type-B receptor 4 (Homo sapiens) (UniProt P54760).
T1 sequence (whole entry): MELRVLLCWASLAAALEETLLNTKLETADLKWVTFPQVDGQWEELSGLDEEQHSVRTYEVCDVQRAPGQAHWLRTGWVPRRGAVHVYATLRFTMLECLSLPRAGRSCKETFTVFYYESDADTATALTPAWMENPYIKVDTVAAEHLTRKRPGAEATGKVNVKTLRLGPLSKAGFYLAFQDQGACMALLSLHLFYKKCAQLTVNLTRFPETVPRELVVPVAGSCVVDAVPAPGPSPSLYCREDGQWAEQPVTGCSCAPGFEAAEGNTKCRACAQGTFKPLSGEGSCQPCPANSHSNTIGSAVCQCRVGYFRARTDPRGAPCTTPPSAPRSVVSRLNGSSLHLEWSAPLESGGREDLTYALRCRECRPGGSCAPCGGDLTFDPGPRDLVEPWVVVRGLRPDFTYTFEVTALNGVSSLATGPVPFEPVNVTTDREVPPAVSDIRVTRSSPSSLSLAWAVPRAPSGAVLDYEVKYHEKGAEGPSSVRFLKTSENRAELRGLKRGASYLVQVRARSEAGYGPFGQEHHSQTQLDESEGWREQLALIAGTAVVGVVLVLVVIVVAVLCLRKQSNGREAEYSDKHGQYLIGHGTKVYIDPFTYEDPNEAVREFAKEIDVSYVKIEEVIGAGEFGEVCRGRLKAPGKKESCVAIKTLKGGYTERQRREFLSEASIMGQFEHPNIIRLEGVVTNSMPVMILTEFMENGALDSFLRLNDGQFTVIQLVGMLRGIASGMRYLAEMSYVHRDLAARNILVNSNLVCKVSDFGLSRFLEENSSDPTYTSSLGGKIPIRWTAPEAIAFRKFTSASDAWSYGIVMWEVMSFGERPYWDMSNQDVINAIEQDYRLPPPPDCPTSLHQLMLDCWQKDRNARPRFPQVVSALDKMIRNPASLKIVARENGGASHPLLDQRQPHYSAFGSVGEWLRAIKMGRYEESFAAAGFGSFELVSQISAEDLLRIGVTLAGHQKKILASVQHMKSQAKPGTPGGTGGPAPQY
As to the kind of experiment: Competitive binding affinity to EPHB4 (unknown origin) at 10 uM in presence of ATP relative to control. The method in brief:
(§1)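 In vitro ATP-site competition binding assay, part of profiling against a diverse panel of 128 kinases. Each compound was tested at a single concentration of 10 µM. Kinome selectivity was summarized as S15 selectivity scores.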

The target of assay [2] is Mitogen-activated protein kinase kinase kinase 4 (Homo sapiens) (UniProt Q9Y6R4). The assay can be described thus: Competitive binding affinity to MAP3K4 (unknown origin) at 10 uM in presence of ATP relative to control. The method in brief: as §1
In assay [3] the target is Tyrosine-protein kinase Fes/Fps (Homo sapiens) (UniProt P07332). The assay can be described thus: Competitive binding affinity to FES (unknown origin) at 10 uM in presence of ATP relative to control. The method in brief: as §1
Assay [4] has as its target T2, Dual specificity protein kinase TTK (Homo sapiens) (UniProt P33981).
T2 sequence (whole entry): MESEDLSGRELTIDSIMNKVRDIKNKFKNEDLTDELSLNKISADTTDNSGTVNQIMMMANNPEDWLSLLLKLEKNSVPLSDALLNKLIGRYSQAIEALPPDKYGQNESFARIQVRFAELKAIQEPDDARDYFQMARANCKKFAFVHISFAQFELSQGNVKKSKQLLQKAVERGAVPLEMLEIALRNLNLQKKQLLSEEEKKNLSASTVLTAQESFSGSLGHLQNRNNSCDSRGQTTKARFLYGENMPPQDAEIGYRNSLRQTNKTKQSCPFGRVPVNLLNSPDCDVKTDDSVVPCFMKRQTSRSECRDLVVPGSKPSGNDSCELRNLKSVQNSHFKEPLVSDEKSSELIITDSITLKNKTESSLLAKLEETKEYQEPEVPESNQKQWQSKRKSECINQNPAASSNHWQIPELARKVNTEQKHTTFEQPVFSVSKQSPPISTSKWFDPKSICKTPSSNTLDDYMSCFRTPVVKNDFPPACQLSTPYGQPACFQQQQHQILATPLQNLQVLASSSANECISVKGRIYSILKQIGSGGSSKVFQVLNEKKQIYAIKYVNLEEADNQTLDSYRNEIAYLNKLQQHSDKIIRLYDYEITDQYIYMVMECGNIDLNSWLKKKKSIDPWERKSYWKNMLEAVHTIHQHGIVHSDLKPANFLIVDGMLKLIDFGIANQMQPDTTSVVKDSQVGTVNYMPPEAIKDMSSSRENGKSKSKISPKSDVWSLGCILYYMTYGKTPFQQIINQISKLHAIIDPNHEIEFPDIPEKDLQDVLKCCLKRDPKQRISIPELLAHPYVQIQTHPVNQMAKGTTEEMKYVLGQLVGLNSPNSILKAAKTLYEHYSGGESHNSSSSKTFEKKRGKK
As to the kind of experiment: Competitive binding affinity to TTK (unknown origin) at 10 uM in presence of ATP relative to control. In short, it runs like this:
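In vitro ATP-site competition binding assay across a diverse panel of 128 kinases, with each compound tested at a single concentration. Kinase binding is expressed relative to control.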

Sequence of Mitogen-activated protein kinase kinase kinase 4 (Homo sapiens) (Q9Y6R4 whole entry): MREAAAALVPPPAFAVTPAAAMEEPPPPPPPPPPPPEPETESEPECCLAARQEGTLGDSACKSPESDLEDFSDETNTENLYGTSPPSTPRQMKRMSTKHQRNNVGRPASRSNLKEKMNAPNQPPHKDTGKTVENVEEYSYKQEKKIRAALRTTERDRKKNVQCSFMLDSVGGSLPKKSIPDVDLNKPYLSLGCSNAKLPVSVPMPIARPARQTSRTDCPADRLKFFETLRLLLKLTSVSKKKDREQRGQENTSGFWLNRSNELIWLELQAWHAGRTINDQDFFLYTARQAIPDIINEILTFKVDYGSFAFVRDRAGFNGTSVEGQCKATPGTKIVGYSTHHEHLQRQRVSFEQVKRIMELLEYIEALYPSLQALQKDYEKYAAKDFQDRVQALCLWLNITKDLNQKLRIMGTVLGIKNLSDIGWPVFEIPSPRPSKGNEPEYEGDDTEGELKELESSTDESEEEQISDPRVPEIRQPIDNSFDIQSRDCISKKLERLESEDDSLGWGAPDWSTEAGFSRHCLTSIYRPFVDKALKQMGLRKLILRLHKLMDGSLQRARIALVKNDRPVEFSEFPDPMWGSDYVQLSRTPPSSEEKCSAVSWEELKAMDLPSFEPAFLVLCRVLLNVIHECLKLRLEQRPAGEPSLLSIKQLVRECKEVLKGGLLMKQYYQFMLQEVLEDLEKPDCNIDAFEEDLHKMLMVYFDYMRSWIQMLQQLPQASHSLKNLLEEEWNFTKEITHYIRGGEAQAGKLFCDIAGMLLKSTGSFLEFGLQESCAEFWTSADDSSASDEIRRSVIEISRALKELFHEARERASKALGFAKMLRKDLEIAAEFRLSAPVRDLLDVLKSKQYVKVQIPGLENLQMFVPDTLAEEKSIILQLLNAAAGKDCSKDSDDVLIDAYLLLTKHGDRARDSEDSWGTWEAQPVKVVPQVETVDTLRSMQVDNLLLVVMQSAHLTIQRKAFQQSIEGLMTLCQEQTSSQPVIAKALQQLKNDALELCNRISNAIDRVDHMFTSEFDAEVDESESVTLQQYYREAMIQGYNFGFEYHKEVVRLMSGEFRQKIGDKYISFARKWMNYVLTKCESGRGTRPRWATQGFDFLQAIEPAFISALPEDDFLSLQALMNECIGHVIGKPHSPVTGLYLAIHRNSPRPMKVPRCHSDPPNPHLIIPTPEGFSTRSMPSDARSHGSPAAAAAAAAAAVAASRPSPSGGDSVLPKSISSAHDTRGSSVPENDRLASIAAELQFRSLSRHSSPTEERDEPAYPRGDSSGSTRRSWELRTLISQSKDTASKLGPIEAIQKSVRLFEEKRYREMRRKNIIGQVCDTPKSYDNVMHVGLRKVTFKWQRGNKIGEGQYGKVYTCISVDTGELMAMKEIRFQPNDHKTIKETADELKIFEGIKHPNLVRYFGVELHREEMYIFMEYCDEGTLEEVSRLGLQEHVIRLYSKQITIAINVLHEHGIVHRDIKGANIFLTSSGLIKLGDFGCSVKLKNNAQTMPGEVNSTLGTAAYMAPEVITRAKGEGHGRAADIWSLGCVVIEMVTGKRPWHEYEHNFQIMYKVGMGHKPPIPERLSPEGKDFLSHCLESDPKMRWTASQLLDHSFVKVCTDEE
Sequence of Tyrosine-protein kinase Fes/Fps (Homo sapiens) (P07332 whole entry): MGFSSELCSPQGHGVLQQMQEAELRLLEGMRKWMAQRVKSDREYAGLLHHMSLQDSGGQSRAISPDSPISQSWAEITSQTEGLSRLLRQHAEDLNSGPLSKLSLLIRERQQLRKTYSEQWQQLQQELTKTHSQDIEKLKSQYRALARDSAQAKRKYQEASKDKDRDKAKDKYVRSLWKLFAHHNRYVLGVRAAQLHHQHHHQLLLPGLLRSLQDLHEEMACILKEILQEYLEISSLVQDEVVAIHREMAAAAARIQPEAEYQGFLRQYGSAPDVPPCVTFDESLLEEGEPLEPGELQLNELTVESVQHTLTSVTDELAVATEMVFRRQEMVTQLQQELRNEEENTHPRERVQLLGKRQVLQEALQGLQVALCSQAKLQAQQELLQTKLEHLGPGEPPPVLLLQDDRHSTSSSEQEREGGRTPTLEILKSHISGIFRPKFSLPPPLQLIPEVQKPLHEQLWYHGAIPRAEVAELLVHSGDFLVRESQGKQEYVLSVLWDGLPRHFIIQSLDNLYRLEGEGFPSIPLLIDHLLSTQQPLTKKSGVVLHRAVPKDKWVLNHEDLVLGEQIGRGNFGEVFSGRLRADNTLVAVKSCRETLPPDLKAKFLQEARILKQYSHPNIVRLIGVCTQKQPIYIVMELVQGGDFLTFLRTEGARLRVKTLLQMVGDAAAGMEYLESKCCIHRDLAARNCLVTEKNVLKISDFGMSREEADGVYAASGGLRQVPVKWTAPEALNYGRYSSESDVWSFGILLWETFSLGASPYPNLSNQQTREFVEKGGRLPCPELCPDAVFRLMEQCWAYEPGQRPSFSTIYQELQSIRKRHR

For the molecule `O[C@H]1CC[C@H](Nc2nccc(-c3n[nH]c4ccccc34)n2)CC1`, the inhibition in assay [1] is 100%; in assay [2], 100%; in assay [3], below 50%; in assay [4] it was 100%.
On to `O[C@H]1CC[C@H](Nc2nccc(-n3ccc4ccccc43)n2)CC1`, for which the inhibition was below 50% in assay [1], below 50% in assay [2], below 50% in assay [3] and 84% in assay [4].
With `O[C@H]1CC[C@H](Nc2nccc(-n3ncc4ccccc43)n2)CC1`, the inhibition in assay [1] is below 50%; in assay [2] it was below 50%; in assay [3], below 50%; in assay [4], 100%.
On to `O[C@H]1CC[C@H](Nc2nccc(-n3nnc4ccccc43)n2)CC1`, for which the inhibition in assay [1] was below 50%; in assay [2] it was below 50%; in assay [3] it was below 50%; in assay [4], 99%.
As for `O=C([C@H]1CC[C@H](Nc2nccc(-n3nnc4ccccc43)n2)CC1)N1CCOCC1`, the inhibition in assay [1] is below 50%; in assay [2] it was below 50%; in assay [3] it was below 50%; in assay [4], 98%.
As to `CS(=O)(=O)CCCOc1cccc2c1ccn2-c1ccnc(N[C@H]2CC[C@H](C(=O)N3CCC(O)CC3)CC2)n1`, the inhibition in assay [4] is above 85%.
Regarding `N[C@H]1CC[C@H](Nc2nccc(-n3nnc4ccccc43)n2)CC1`, the inhibition in assay [1] was below 50%; in assay [2], 84%; in assay [3], below 50%; in assay [4] it was 96%.

Usually inhibition stands for how much of the control response was suppressed.
